# Source: publication PMC6350648 (Drug Design, Development and Therapy, 2019)
# No end group written: not given here.
# Tests used:
# [1] = tested on: NCI-H157 cells; assay: MTT assay; assay type: cell-based, human; details: peptides in serum-free medium
# In short: (§1)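 For MTT viability, MDA-MB-435S, U251MG, HCT116 and MCF-7 were grown in DMEM, and NCI-H157 and PC-3 in RPMI 1640. All media had 10% FBS and 1% penicillin–streptomycin. Peptides were diluted in serum-free medium. Untreated cells defined 100% viability, and LD50 was the median lethal dose. Values are the mean with standard error from five independent experiments.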
# [2] = tested on: MDA-MB-435S cells; assay: MTT assay; assay type: cell-based, human; details: MB435s (MDA-MB-435S); peptides in serum-free medium
# In short: as §1
# [3] = tested on: HCT116 cells; assay: MTT assay; assay type: cell-based, human; details: peptides in serum-free medium
# In short: as §1
# [4] = tested on: MCF-7 cells; assay: MTT assay; assay type: cell-based, human; details: peptides in serum-free medium
# In short: as §1
# [5] = tested on: Enterococcus faecalis (NCTC12697); assay: MIC/MBC broth-dilution assay; assay type: cell-based; details: E. faecalis NCTC12697, MHB pH 7.4, 512 to 1 µM twofold, 1% DMSO
# In short: (§2)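 Broth dilution was run in Mueller Hinton Broth, pH 7.4, with peptide at final 512 to 1 µM in twofold steps. Peptide stocks were in DMSO, giving final 1% (v/v) DMSO, also used alone as vehicle control. Controls were culture without peptide for growth and fresh MHB as blank. Positive controls were 5 mg/L vancomycin (S. aureus, MRSA, E. faecalis) and 5 mg/L amphotericin B (C. albicans). Five independent experiments were run.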
# [6] = tested on: U251MG cells; assay: MTT assay; assay type: cell-based, human; details: peptides in serum-free medium
# In short: as §1
# [7] = tested on: PC-3 cells; assay: MTT assay; assay type: cell-based, human; details: peptides in serum-free medium
# In short: as §1
# [8] = tested on: MCF-7 cells; assay type: cell-based, human; details: MCF-7, 10 µM peptide; 100% = 1% TritonX-100; five replicates
# [9] = tested on: Staphylococcus aureus (NCTC10788); assay: MIC/MBC broth-dilution assay; assay type: cell-based; details: S. aureus NCTC10788, MHB pH 7.4, 512 to 1 µM twofold, 1% DMSO
# In short: as §2
# [10] = tested on: Candida albicans (NCYC1467); assay: MIC/MBC broth-dilution assay; assay type: cell-based; details: C. albicans NCYC1467, MHB pH 7.4, 512 to 1 µM twofold, 1% DMSO
# In short: as §2
# [11] = tested on: methicillin-resistant S. aureus (MRSA) (NCTC12493); assay: MIC/MBC broth-dilution assay; assay type: cell-based, Staphylococcus aureus; details: MHB pH 7.4, 512 to 1 µM twofold, 1% DMSO
# In short: as §2
# [12] = tested on: Escherichia coli (NCTC10418); assay: MIC/MBC broth-dilution assay; assay type: cell-based; details: E. coli NCTC10418, MHB pH 7.4, 512 to 1 µM twofold, 1% DMSO
# In short: as §2
# [13] = tested on: horse erythrocytes; assay: Hemolysis assay; assay type: cell-based; details: peptides in PBS, 512 to 1 µM, 1% Triton-X100 = 100%
# In short: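 Horse erythrocytes were exposed to peptide in PBS at 512 to 1 µM. Erythrocytes in PBS defined 0% hemolysis and 1% (v/v) Triton X-100 defined 100%. HC50 (µM) was the concentration giving half-maximal hemolysis. Values are the mean with standard error from five independent experiments.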
# [14] = tested on: selected human cancer cell lines; assay: MTT assay, all cancer cell lines examined; assay type: cell-based; details: all six cancer cell lines
# In short: as §1
Substance,LD50 of MTT assays [1] [µM],LD50 of MTT assays [2] [µM],LD50 of MTT assays [3] [µM],LD50 of MTT assays [4] [µM],MBC [5] [µM],MIC [5] [µM],LD50 of MTT assays [6] [µM],LD50 of MTT assays [7] [µM],LDH release [8],MBC [9] [µM],MIC [9] [µM],MBC [10] [µM],MIC [10] [µM],MBC [11] [µM],MIC [11] [µM],MBC [12] [µM],MIC [12] [µM],HC50 of hemolysis on erythrocytes [13] [µM],LD50 (MTT) for all the cell lines examined [14] [µM]
"FLSLIPAAISAVSALANHF-NH2 [PSPHa, Phylloseptin-PHa]",37.61,28.48,36.64,24.05,> 512,> 512,34.67,37.96,not as potent as PSPHa2–5,16,8,32,32,128,64,> 512,> 512,52.17,–
FLSLIPKAISAISALANHF-NH2 [PSPHa2],35.34,19.56,37.4,26.49,64,64,36.46,35.11,–,4,4,16,8,32,16,128,64,34.86,–
FLSLIPKAISAISALINHF-NH2 [PSPHa3],2.865,3.994,11.71,10.48,32,32,10.85,9.164,–,2,2,4,4,32,32,> 512,> 512,9.266,–
FLSLIPKIISAISALIKHF-NH2 [PSPHa5],3.614,3.553,4.421,3.753,32,16,4.059,4.256,–,2,2,128,32,128,64,> 512,> 512,1.074,< 5
FLSLIPKAISAVSALANHF-NH2 [PSPHa1],41.73,32.41,35.16,45.69,32,32,33.65,32.89,lowest degree of LDH release,8,8,32,16,32,16,128,128,197.7,–
FLSLIPKIISAISALINHF-NH2 [PSPHa4],2.265,4.802,6.779,15.01,64,32,9.547,9.35,–,2,2,128,32,256,128,> 512,> 512,2.766,–
